Experimental data gathered from unrelated publications.
Each line is one published result; the experiments were not run side by side.
TEK: Angiopoietin-1 receptor (TEK, Homo sapiens, UniProt Q02763)
TEK Y897S: Angiopoietin-1 receptor (TEK, Homo sapiens, UniProt Q02763, Y897S)

| Structure (SMILES) | target | test | setting | quantity | result |
| --- | --- | --- | --- | --- | --- |
| CC(=O)N1CCC(c2ccc(C(=O)NC3=NCCN3)cc2C(F)(F)F)CC1 | TEK | cell-free assay, competition with immobilised ligand | 1 µM | remaining binding | 100% |
| CNC(=O)c1cc2c(Oc3ccc(NC(=O)C4(C(=O)Nc5ccc(F)cc5)CC4)cc3)ccnc2cc1OC | TEK Y897S | enzyme activity, inhibitor, radiometric | 1 µM | inhibition | 96% |
| CC(C)(O)[C@H]1CC[C@H](Nc2ccc3ncc(-c4cccc(C(F)(F)F)c4)n3n2)CC1 | TEK | enzyme activity, inhibitor | 1 µM | remaining activity | 89% |
| CC1=C(C#N)[C@@H](c2ccc3[nH]nc(C)c3c2)C(C#N)=C(c2ccc(Cl)cc2)N1 | TEK | cell-free assay, competition with immobilised ligand | 1 µM | remaining binding | 74.5% |
| O=C1Nc2ccc(Cl)cc2C1=Cc1cc(Cl)c(O)c(Cl)c1 | TEK | cell-free assay | 0.5 µM | remaining signal | 93% |
| CC(C)(C)c1nc2c(s1)c1nc(N)ncc1c1ccc(NS(=O)(=O)c3c(F)cccc3F)c(F)c12 | TEK | enzyme activity, inhibitor, radiometric | 1 µM | remaining activity | 79% |
| Cc1ccc(NC(=O)c2ccc(C)c(C(F)(F)F)c2)cc1C#Cc1nn(C2CCC(O)CC2)c2ncnc(N)c12 (stereo not shown) | TEK Y897S | enzyme activity, inhibitor | 10 µM | remaining activity | 0% |
| O=C(Nc1cnn(-c2csc(C(=O)NC3COC3)c2)c1)Nc1ccccc1Cl | TEK | enzyme activity, inhibitor | 5 µM | remaining activity | 100% |
| CCCS(=O)(=O)Nc1ccc(F)c(C(=O)c2c[nH]c3ncc(-c4ccc(Cl)cc4)cc23)c1F | TEK | enzyme activity, inhibitor | 1 µM | inhibition | < 10% |
| Cc1cnc(NC2CCOCC2)nc1-n1cnc(C(=O)NC(CN)c2cc(F)cc(Cl)c2)c1 (stereo not shown) | TEK | enzyme activity, inhibitor, radiometric | 1 µM | remaining activity | 105% |
| COc1cc(Cl)c(C(=O)N[C@@H](CN[C@H]2CC[C@@H](N)CC2)Cc2ccc(C#N)cc2)cc1-c1ccc(CN[C@H](C)c2ccc(C)cc2)o1 | TEK | enzyme activity, inhibitor | 1 µM | remaining activity | 79% |
| Cc1cc(NC(=O)c2cccc3cc(-c4cccc5[nH]nc(N)c45)ccc23)ccc1F | TEK Y897S | enzyme activity, inhibitor | 0.1 µM | activity vs control | 103% |
| CCN(CC)CCNC(=O)c1c(C)[nH]c(/C=C2\C(=O)Nc3ccc(F)cc32)c1C | TEK | enzyme activity, inhibitor | 0.3 µM | inhibition | -2% |
| Cc1[nH]c(/C=C2\C(=O)Nc3ccc(F)cc32)c(C)c1C(=O)N[C@H]1CCN(C(=O)N(C)C)C1 | TEK | enzyme activity, inhibitor | 0.1 µM | remaining activity | 94% |
| CC(C)CC(=O)N1CCc2nc(-c3ccc(Br)cc3)nc(N(C)Cc3ccccc3)c2C1 | TEK | cell-free assay, competition with immobilised ligand | 0.1 µM | remaining binding | 100% |
| COc1cc2ncnc(Nc3ccc(Oc4ccccc4)cc3C)c2cc1OC | TEK | enzyme activity, inhibitor | 1 µM | inhibition | 13% |

| Structure (SMILES) | target | test | setting | quantity | result |
| --- | --- | --- | --- | --- | --- |
| CCOCCn1cc(C(=O)Nc2ccc(-n3nc(-c4cccnc4)cc3C(F)(F)F)cn2)ccc1=O | TEK | cell-free assay, competition with immobilised ligand | 1 µM | remaining binding | 87% |
| CCCOc1ccc(OC)c(F)c1C(=O)c1ccc(C(=O)N[C@@H]2CNC[C@H]2NC(=O)c2ccc3[nH]ncc3c2)cc1 | Angiopoietin-1 receptor (TEK, Homo sapiens, UniProt Q02763, R849W) | enzyme activity, inhibitor | 10 µM | remaining activity | 46% |
| COc1cc(/C=C/C(=O)CC(=O)/C=C/c2ccc(O)c(OC)c2)ccc1O | TEK | enzyme activity, inhibitor | 1 µM | activity vs control | 112% |
| COc1cc(Nc2cnc(C#N)c(O[C@H](C)CN(C)C)n2)ncc1-c1cnn(C)c1 | TEK | enzyme activity, inhibitor, radiometric | 1 µM | remaining activity | 102% |
| CCOc1cc(-c2nncn2C)ccc1Nc1ncc2cc(C)nc(NCC(C)(C)C)c2n1 | TEK | enzyme activity, inhibitor, FRET | 1 µM | inhibition | < 15% |
| CS(=O)(=O)Nc1cccc(-c2csc(NC(=O)CSc3nc4nccnc4c(=O)n3CCc3ccccc3)n2)c1 | TEK | enzyme activity, inhibitor | 10 µM | inhibition | 3% |
| CNC(=O)c1cc(Oc2ccc(NC(=O)Nc3ccc(Cl)c(C(F)(F)F)c3)cc2)ccn1 | TEK | cell-free assay | 0.5 µM | remaining signal | 104% |
| Cc1noc([C@H]2C[C@@H](c3ccc(C(F)(F)F)cc3)CN(C(=O)N3CCS(=O)(=O)C3)C2)n1 | TEK | cell-free assay, competition with immobilised ligand | 1 µM | remaining binding | 100% |
| Cc1ccc(NC(=O)c2ccc(CN3CCN(C)CC3)cc2)cc1Nc1nc(-c2cccnc2)cs1 | TEK | cell-free assay | 0.5 µM | remaining signal | 97.2% |
| CN([C@@H]1CCc2c(CC(=O)O)c3cc(S(C)(=O)=O)ccc3n2C1)S(=O)(=O)c1ccc(F)cc1 | TEK | cell-free assay, competition with immobilised ligand | 1 µM | remaining binding | 88% |
| CNCc1ccc(-c2cc(-c3nc(-c4ccc(S(=O)(=O)C(C)C)cc4)cnc3N)on2)cc1 | TEK | enzyme activity, inhibitor | 2 µM | inhibition | 44% |
| CCCOc1ccc([C@H]2[C@H](C(=O)O)[C@@H](c3ccc4c(c3)OCO4)CN2CC(=O)Nc2c(CC)cccc2CC)cc1 | TEK | cell-free assay, competition with immobilised ligand | 1 µM | remaining binding | 100% |
| O=C(Nc1cnn(-c2csc(C(=O)NC3COC3)c2)c1)Nc1c(F)cccc1Cl | TEK | enzyme activity, inhibitor | 5 µM | remaining activity | 105% |
| CCOC(=O)c1cc2cc(-c3cc(C(=O)NCc4ccc(C(=O)O)cc4)nn3C)ccc2[nH]1 | TEK | cell-free assay, competition with immobilised ligand | 0.1 µM | remaining binding | 83% |
| CC/C(=N\NC(=O)NCc1cccc(O)c1)c1ccc(O)c(C)c1O | TEK | enzyme activity, inhibitor | 0.1 µM | inhibition | -0.2% |
